Measurements taken from PMC6438620 (Bioorganic & medicinal chemistry letters, 2018).

Key:
serotonin receptors = experiment: PDSP binding at serotonin receptor subtypes
[1] = Clinical chemistry analysis of blood samples; format: in vivo, C57BL6 mice; conditions: 5 mg/kg, daily i.p. dosing for 7 days, n = 5
In short: (§1)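 Female C57BL6 mice were dosed with test compound at 5 mg/kg i.p. once daily for seven consecutive days and sacrificed 24 h after the last injection. Blood clinical chemistry covered electrolytes, minerals, total protein, albumin, globulin, A/G ratio, BUN, ALT, AST, GLDH, ALP, bilirubin, amylase and creatine kinase.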

[2] = Tissue distribution by LC-MS/MS after 7-day i.p. treatment; conditions: 5 mg/kg i.p. daily for 7 days, 24 h after last injection
[3] = test system: LLC luc and MDA MB-231 cell lines; experiment: MTT colorimetric cytotoxicity assay, values given over both cell lines; conditions: for Cytotoxic activity compared with penfluridol: MTT, LLC luc and MDA MB-231
Toxicity in mice = conditions: mouse, in vivo
In short: as §1

[4] = target: H1 (histamine receptor 1) (Homo sapiens, UniProt P35367); experiment: PDSP primary binding and radioligand binding
Sequence of H1 (histamine receptor 1) (P35367 whole entry): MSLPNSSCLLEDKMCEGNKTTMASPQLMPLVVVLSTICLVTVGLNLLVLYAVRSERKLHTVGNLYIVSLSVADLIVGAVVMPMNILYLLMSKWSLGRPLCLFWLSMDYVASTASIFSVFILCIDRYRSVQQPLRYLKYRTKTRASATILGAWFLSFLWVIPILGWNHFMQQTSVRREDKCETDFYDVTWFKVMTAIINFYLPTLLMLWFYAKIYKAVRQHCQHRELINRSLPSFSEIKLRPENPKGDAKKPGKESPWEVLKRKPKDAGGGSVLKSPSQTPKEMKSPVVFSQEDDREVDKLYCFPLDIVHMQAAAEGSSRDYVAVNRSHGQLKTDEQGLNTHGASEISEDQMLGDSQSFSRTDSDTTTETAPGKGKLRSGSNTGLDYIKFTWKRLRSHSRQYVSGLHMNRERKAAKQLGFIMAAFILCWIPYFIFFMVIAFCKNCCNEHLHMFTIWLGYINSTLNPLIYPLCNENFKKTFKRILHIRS

[5] = target: H2 (histamine receptor 2) (Homo sapiens, UniProt P25021); experiment: PDSP primary binding and radioligand binding
Sequence of H2 (histamine receptor 2) (P25021 whole entry): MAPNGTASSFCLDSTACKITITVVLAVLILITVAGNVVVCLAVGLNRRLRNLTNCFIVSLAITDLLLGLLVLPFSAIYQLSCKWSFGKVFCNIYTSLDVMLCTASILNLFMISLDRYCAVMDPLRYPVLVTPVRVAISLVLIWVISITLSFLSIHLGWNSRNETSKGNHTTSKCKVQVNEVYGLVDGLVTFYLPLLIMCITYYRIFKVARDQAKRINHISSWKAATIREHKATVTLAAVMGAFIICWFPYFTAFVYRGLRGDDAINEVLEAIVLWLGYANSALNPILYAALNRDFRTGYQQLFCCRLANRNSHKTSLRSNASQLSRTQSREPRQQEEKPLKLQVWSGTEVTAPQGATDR

D4 dopamine receptor = target: T1, D4 dopamine receptor (Homo sapiens, UniProt P21917); experiment: PDSP primary binding and radioligand binding
T1 sequence (P21917 1-419): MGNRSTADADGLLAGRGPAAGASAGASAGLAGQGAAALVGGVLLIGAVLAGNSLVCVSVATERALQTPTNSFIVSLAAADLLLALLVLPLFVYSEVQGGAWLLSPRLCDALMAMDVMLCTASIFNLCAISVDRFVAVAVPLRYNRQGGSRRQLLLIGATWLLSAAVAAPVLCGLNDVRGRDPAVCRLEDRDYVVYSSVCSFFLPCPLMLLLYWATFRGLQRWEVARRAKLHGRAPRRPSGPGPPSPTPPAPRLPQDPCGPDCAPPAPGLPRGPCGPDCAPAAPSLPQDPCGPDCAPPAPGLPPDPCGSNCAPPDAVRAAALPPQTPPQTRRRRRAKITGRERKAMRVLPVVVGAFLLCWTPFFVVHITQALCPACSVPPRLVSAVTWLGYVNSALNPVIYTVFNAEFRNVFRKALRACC

Compound | Inhibition at some serotonin receptors (serotonin receptors; primary binding) | Alkaline phosphatase (ALP) levels [1] | Blood urea nitrogen (BUN) levels [1] | Glutamate dehydrogenase (GLDH) [1] | Distribution pattern: accumulation of the drug [2] | Toxicity in mice (Toxicity in mice) | Cytotoxic activity compared with penfluridol [3] | further results
OC1(c2ccc(Cl)c(C(F)(F)F)c2)CCN(CCCC(c2ccc(F)cc2)c2ccc(F)cc2)CC1 [penfluridol, reference compound] | 95–100% | decreased ALP levels | decreased BUN levels | increased GLDH | predominantly in the adipose tissue and lungs |  |  | IC50 ([3]; Homo sapiens, MDA-MB-231, read-out: IC50 (cytotoxicity, MTT)): 4300 to 5100 nM
COc1ccc(N(CCCCN2CCC(O)(c3ccc(Cl)c(C(F)(F)F)c3)CC2)c2ccc(OC)cc2)cc1 [8c] |  | None of these changes was observed | None of these changes was observed | None of these changes was observed |  | no toxicity in mice |  | Concentration of the drug in all tested samples (plasma, brain, lungs, adipose tissue) [2]: lower concentration of the drug in all tested samples
OC1(c2ccc(Cl)c(C(F)(F)F)c2)CCN(CCCCN(c2ccc(F)cc2)c2ccc(F)cc2)CC1 [11b] | 50–80% |  |  |  |  |  |  | Activity at H1 receptor [4]: abolished activity; Activity at H2 receptor [5]: abolished activity; Change of Ki values compared to penfluridol (serotonin receptors; other serotonin receptor subtypes): 3–16 fold; Inhibition levels at other serotonin receptor subtypes (serotonin receptors; primary binding, other serotonin receptor subtypes): > 90%
OC1(c2ccc(Cl)c(C(F)(F)F)c2)CCN(CCCCC(c2ccc(F)cc2)c2ccc(F)cc2)CC1 [8a] |  |  |  |  | predominantly in the adipose tissue and lungs | no toxicity in mice |  | Ki (D4 dopamine receptor): 25 nM; Level of the drug in the brain relative to penfluridol [2]: higher level of the drug in the brain relative to penfluridol
OC1(c2ccc(Cl)c(C(F)(F)F)c2)CCN(CCCCCc2ccc(F)cc2)CC1 [compound 13] |  |  |  |  |  |  | reduced activity | 
OC1(c2ccc(Cl)c(C(F)(F)F)c2)CCN(CCCC(c2ccccc2)c2ccccc2)CC1 [8b] |  |  |  |  |  |  | reduced activity | 
